{"data": "Measured values from different studies", "CDK19 with cyclin C": "Cyclin-dependent kinase 19, with cyclin C (CDK19, Homo sapiens, UniProt Q9BWU1)", "CDK19": "Cyclin-dependent kinase 19 (CDK19, Homo sapiens, UniProt Q9BWU1)", "note": "Compare with care: the assays were run in different laboratories."}
{"Compound": "CC(C)(C)c1nc2c(s1)c1nc(N)ncc1c1ccc(NS(=O)(=O)c3c(F)cccc3F)c(F)c12", "target": "CDK19 with cyclin C", "observed": "enzyme activity", "mode": "inhibitor", "technique": "radiometric", "concentration": "1 µM", "quantity": "remaining activity", "value": "98%"}
{"Compound": "O=C(Nc1cnn(-c2csc(C(=O)NC3COC3)c2)c1)Nc1c(F)cccc1Cl", "target": "CDK19 with cyclin C", "observed": "enzyme activity", "mode": "inhibitor", "concentration": "5 µM", "quantity": "remaining activity", "value": "96.2%"}
{"Compound": "CN1CCN(C(=O)c2ccc3cc(CCNc4ccnc5ccc(C#N)cc45)ccc3c2)CC1", "target": "CDK19", "observed": "binding", "technique": "competition with immobilised ligand", "concentration": "2 µM", "quantity": "inhibition", "value": "> 85%"}
{"Compound": "Cc1ccc(C(=O)Nc2ccc(CN3CCN(C)CC3)c(C(F)(F)F)c2)cc1C#Cc1cnc2cccnn12", "target": "CDK19", "observed": "enzyme activity", "mode": "inhibitor", "concentration": "23.5 nM", "quantity": "remaining activity", "value": "31%"}
{"Compound": "Cc1sc(C(=O)NC2COC2)cc1-n1cc(NC(=O)Nc2c(F)cccc2Cl)cn1", "target": "CDK19 with cyclin C", "observed": "enzyme activity", "mode": "inhibitor", "concentration": "10 µM", "quantity": "remaining activity", "value": "98.1%"}
{"Compound": "F[C@@H]1CCN(c2nccc(-c3cnn4ncccc34)n2)C1", "target": "CDK19", "observed": "binding", "concentration": "1 µM", "quantity": "remaining binding", "value": "100%"}
{"Compound": "C[C@@H]1CN(c2ccc3ncc(-c4ccc5[nH]nc(C6CC6)c5c4)n3n2)C[C@H](C)O1", "target": "CDK19", "observed": "binding", "technique": "competition with immobilised ligand", "concentration": "0.5 µM", "quantity": "remaining binding", "value": "13%"}
{"Compound": "C[C@@H]1CCN(c2nccc(-c3cnn4ncccc34)n2)C1", "target": "CDK19", "observed": "binding", "concentration": "1 µM", "quantity": "remaining binding", "value": "97%"}
{"Compound": "CC(C)(C)c1nc(-c2cccc(NS(=O)(=O)c3c(F)cccc3F)c2F)c(-c2ccnc(N)n2)s1", "target": "CDK19 with cyclin C", "observed": "enzyme activity", "mode": "inhibitor", "technique": "radiometric", "concentration": "1 µM", "quantity": "remaining activity", "value": "94%"}
